# Measurements published in ChEMBL document CHEMBL1144562, “Synthesis of a new class of 2-anilino substituted nicotinyl arylsulfonylhydrazides as potential anticancer and antibacterial agents” (2007).
# Key:
# Format in all cases: functional
# Settings in all cases: Homo sapiens
# [1] = test system: SR; assay: Antitumor activity against SR cells
# Procedure, shortened: (§1)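 Tested in the NCI 60-human-tumour-cell-line panel at five concentrations, in 10-fold dilutions from 10^-4 to 10^-8 M. Three parameters were taken from the dose-response data, each as log10 of the molar concentration: GI50 (50% net growth inhibition), TGI (total growth inhibition) and LC50 (50% net cell death).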
# [2] = test system: A549; assay: Antitumor activity against A549 cells
# [3] = Antitumor activity against MALME 3M cells
# [4] = test system: M14; assay: Antitumor activity against M14 cells
# [5] = test system: SK-MEL-28; assay: Antitumor activity against SK-MEL-28 cells
# [6] = test system: SK-MEL-5; assay: Antitumor activity against SK-MEL-5 cells; procedure, shortened: as §1
# [7] = test system: UACC-257; assay: Antitumor activity against UACC257 cells; procedure, shortened: as §1
# [8] = test system: UACC-62; assay: Antitumor activity against UACC62 cells; procedure, shortened: as §1
# [9] = test system: OVCAR-3; assay: Antitumor activity against OVCAR-3 cells
# [10] = test system: OVCAR-4; assay: Antitumor activity against OVCAR4 cells
# [11] = test system: OVCAR-8; assay: Antitumor activity against OVCAR8 cells
# [12] = test system: A498; assay: Antitumor activity against A498 cells
# [13] = test system: ACHN; assay: Antitumor activity against ACHN cells
# [14] = test system: CAKI-1; assay: Antitumor activity against CAKI1 cells
# [15] = test system: SN12C; assay: Antitumor activity against SN12C cells; procedure, shortened: as §1
# [16] = test system: TK-10; assay: Antitumor activity against TK10 cells; procedure, shortened: as §1
# [17] = test system: PC-3; assay: Antitumor activity against PC3 cells
# [18] = test system: DU-145; assay: Antitumor activity against DU145 cells
# [19] = test system: MCF7; assay: Antitumor activity against MCF7 cells
# [20] = test system: MDA-MB-231; assay: Antitumor activity against MDA-MB-231 cells
# [21] = read-out: Log LC50 (the source's name) (converted)
compound,measurement,setting,value
O=C(NNS(=O)(=O)c1ccc(F)cc1)c1cccnc1Nc1ccc(Cl)cc1Cl,GI50,[1],22.9 µM
same,LC50,[1],> 100 µM
same,TGI,[1]; read-out: Log TGI (converted),67.6 µM
same,GI50,[2],17.4 µM
same,LC50,[2],97.7 µM
same,TGI,[2]; read-out: Log TGI (converted),40.7 µM
same,GI50,[3],34.7 µM
same,CC50,[3]; [21],> 100 µM
same,TGI,[3]; read-out: Log TGI (converted),> 100 µM
same,GI50,[4],46.8 µM
same,LC50,[4],> 100 µM
same,TGI,[4]; read-out: Log TGI (converted),> 100 µM
same,GI50,[5],89.1 µM
same,LC50,[5],> 100 µM
same,TGI,[5]; read-out: Log TGI (converted),> 100 µM
same,GI50,[6],25.1 µM
same,LC50,[6],> 100 µM
same,TGI,[6]; read-out: Log TGI (converted),85.1 µM
same,GI50,[7],11.7 µM
same,LC50,[7],> 100 µM
same,TGI,[7]; read-out: Log TGI (converted),52.5 µM
same,GI50,[8],45.7 µM
same,LC50,[8],> 100 µM
same,TGI,[8]; read-out: Log TGI (converted),> 100 µM
same,GI50,[9],29.5 µM
same,CC50,[9]; [21],> 100 µM
same,TGI,[9]; read-out: Log TGI (converted),95.5 µM
same,GI50,[10],38 µM
same,"LC50 (lethal concentration, 50%)",[10],> 100 µM
same,TGI,[10]; read-out: Log TGI (converted),> 100 µM
same,GI50,[11],26.9 µM
same,CC50,[11]; [21],> 100 µM
same,TGI,[11]; read-out: Log TGI (converted),> 100 µM
same,GI50,[12],17.4 µM
same,LC50,[12],77.6 µM
same,TGI,[12]; read-out: Log TGI (converted),36.3 µM
same,GI50,[13],45.7 µM
same,LC50,[13],> 100 µM
same,TGI,[13]; read-out: Log TGI (converted),> 100 µM
same,GI50,[14],30.9 µM
same,LC50,[14],> 100 µM
same,TGI,[14]; read-out: Log TGI (converted),> 100 µM
same,GI50,[15],17.8 µM
same,LC50,[15],57.5 µM
same,TGI,[15]; read-out: Log TGI (converted),31.6 µM
same,GI50,[16],33.9 µM
same,LC50,[16],> 100 µM
same,TGI,[16]; read-out: Log TGI (converted),> 100 µM
same,GI50,[17],14.8 µM
same,LC50,[17],69.2 µM
same,TGI,[17]; read-out: Log TGI (converted),32.4 µM
same,GI50,[18],22.9 µM
same,LC50,[18],> 100 µM
same,TGI,[18]; read-out: Log TGI (converted),55 µM
same,GI50,[19],31.6 µM
same,LC50,[19],> 100 µM
same,TGI,[19]; read-out: Log TGI (converted),> 100 µM
same,GI50,[20],28.8 µM
same,LC50,[20],> 100 µM
